Assay type in all cases: functional, organism-based
Assay [1] concerns Enterococcus faecium. In words: Compound was measured for the 50% growth inhibition of Streptococcus faecium ATCC 8043 microorganism. As to conditions: for IC50: Enterococcus faecium, ATCC 8043, read-out: I50. A digest of the protocol: (§1)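 Growth-inhibition test. The reduced test forms were quantified by UV absorbance at pH 7.4 using a molar absorptivity at 270 or 301 nm. Other forms were quantified by weight. The 7,8-dihydro form was made by excess sodium dithionite reduction of the aqueous potassium salt at room temperature.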

In assay [2] the test system is Enterococcus faecium. In words: Compound was measured for the 50% growth inhibition of Streptococcus faecium MTX resistant microorganism. As to conditions: for IC50: Enterococcus faecium, read-out: I50. A digest of the protocol:
as §1

The test system of assay [3] is Lacticaseibacillus casei. In words: Compound was measured for the 50% growth inhibition of Lactobacillus casei ATCC 7469 microorganism. Conditions: for IC50: Lacticaseibacillus casei, ATCC 7469, read-out: I50. In a few lines:
(§2)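 Drug solution concentrations were set either by weight or by UV absorbance at pH 7.4, using extinction coefficients of 9600 at 270 nm or 10 250 at 301 nm. The 7,8-dihydro form was made by treating the potassium salt with excess sodium dithionite at room temperature. The tetrahydro forms came from catalytic or enzymatic reduction.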

Assay [4] relates to Lacticaseibacillus casei. In words: Compound was measured for the 50% growth inhibition of Lactobacillus casei MTX resistant microorganism. Conditions: for IC50: Lacticaseibacillus casei, read-out: I50. In a few lines: as §2

Molecules are shown by their SMILES. ≈ marks a conversion by molar mass, not a printed value.

Regarding `Nc1nc(O)c2nc(CCOc3ccc(C(=O)NC(CCC(=O)O)C(=O)O)cc3)cnc2n1` (stereo not drawn), the IC50 with Enterococcus faecium [1] turned out to be 14 ng/mL (≈ 0.0307 µM); in the assay with Enterococcus faecium [2] it was 260 ng/mL (≈ 0.57 µM); in the assay on Lacticaseibacillus casei [3], 320 ng/mL (≈ 0.701 µM); with Lacticaseibacillus casei [4] it was 1000 ng/mL (≈ 2.19 µM).
On to `Nc1nc(O)c2c(n1)NCC(CCOc1ccc(C(=O)NC(CCC(=O)O)C(=O)O)cc1)=N2` (stereo not drawn), for which the IC50 in the assay on Lacticaseibacillus casei [3] was 240 ng/mL (≈ 0.524 µM); with Lacticaseibacillus casei [4], 700 ng/mL (≈ 1.53 µM).
Regarding `Nc1nc(O)c2c(n1)NCC(CCOc1ccc(C(=O)NC(CCC(=O)O)C(=O)O)cc1)N2` (racemic), the I50 in the assay on Enterococcus faecium [1] came out at 0.7 ng/mL; with Enterococcus faecium [2] it was 50 ng/mL; in the assay on Lacticaseibacillus casei [3] it was 10 ng/mL; in the assay on Lacticaseibacillus casei [4], 19 ng/mL.
For `Nc1nc(O)c2c(n1)NCC(CCOc1ccc(C(=O)NC(CCC(=O)O)C(=O)O)cc1)N2` (stereo in doubt) the same measures were 9 ng/mL, > 200 ng/mL, 56 ng/mL and 64 ng/mL.
Take `CN(Cc1cnc2nc(N)nc(N)c2n1)c1ccc(C(=O)N[C@@H](CCC(=O)O)C(=O)O)cc1` [METHOTREXATE]: the IC50 with Enterococcus faecium [1] turned out to be 0.05 ng/mL (≈ 0.00011 µM); with Enterococcus faecium [2], 3500 ng/mL (≈ 7.7 µM); with Lacticaseibacillus casei [3], 0.07 ng/mL (≈ 0.000154 µM). The I50 in the assay on Lacticaseibacillus casei [4] is > 500000 ng/mL.

Source of the values: ChEMBL document CHEMBL1121525, “Folate analogues altered in the C9--N10 bridge region. 14. 11-Oxahomofolic acid, a potential antitumor agent” (J Med Chem, 1980).
